{
  "source": "paper PMC5033602",
  "about": "(Investigative Ophthalmology & Visual Science, 2016)",
  "key": {"ARPE-19 cells [1]": {"tested_on": "ARPE-19 cells", "test": "Cell death", "format": "cell-based, human", "in_short": "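ARPE-19 cells (passages 27–40) grown in DMEM/F-12 with 10% FBS at 37°C, 5% CO₂, plated at 2 × 10⁴ cells/well (96-well) and cultured to confluency (72 h). Serum-starved 8 h in 0.5% serum, then exposed 16 h to H₂O₂ (600 μM for scrambled-control comparison) plus TNF-α (10 ng/mL) with test peptides. Dead-cell protease activity read by CytoTox-Glo; duplicate wells ± SD.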"}, "primary pig RPE cells [2]": {"tested_on": "primary pig RPE cells", "test": "Cell viability", "format": "cell-based", "in_short": "(§1)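 Primary pig RPE cultures plated at 2 × 10⁴ cells/well (96-well) and grown to confluence (72 h), then exposed to H₂O₂ with TNF-α (10 ng/mL) and test peptide for the indicated time. Live cells were measured as intracellular ATP luminescence (CellTiter-Glo) and dead cells as dead-cell protease luminescence (CytoTox-Glo), with lysis reagent added for total-cell signal. Relative cell numbers are from duplicate wells.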"}, "ARPE-19 cells [3]": {"tested_on": "ARPE-19 cells", "test": "Pyknotic nuclei counting", "format": "cell-based, human", "conditions": "600 μM H2O2, 16 hours, Hoechst stain", "in_short": "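ARPE-19 cells were serum-starved, then treated with 600 μM H₂O₂ and test peptide together for 16 h. Cells were fixed in methanol (15 min, RT) and stained with 5 μM Hoechst in PBS (15 min, RT). Five random fields per well were imaged, and pyknotic nuclei were counted as a percentage of total cells.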"}, "primary pig RPE cells [4]": {"tested_on": "primary pig RPE cells", "test": "Cell death", "format": "cell-based", "conditions": "for Cell death under oxidative stress: pig RPE", "in_short": "as §1"}, "human recombinant 5-LOX": {"tested_on": "human recombinant 5-LOX", "test": "Peptide-affinity chromatography, human recombinant 5-LOX", "format": "binding", "conditions": "0.1 M sodium phosphate, 0.1% NP-40, Western blot", "in_short": "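Human recombinant 5-LOX (300 ng) was incubated with P1-peptide agarose (0.4 nmol) in 0.1 M sodium phosphate and 0.1% NP-40 containing 25–250 mM NaCl, with gentle rotation at 4°C (1.5 h per general method). Agarose without peptide at 50 mM NaCl served as control resin. After extensive washes, bound protein was eluted in SDS-PAGE sample buffer and detected by anti-5-LOX Western blot (1:10,000) with chemiluminescence on film.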"}, "[5]": {"tested_on": "LTB4 (5-LOX activity) in primary pig RPE cells", "test": "Leukotriene B4 ELISA, primary pig RPE medium", "format": "cell-based", "conditions": "125 μM or 250 μM H2O2/TNF-α", "in_short": "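Primary pig RPE cultures received H₂O₂ with TNF-α and test peptide. Medium was collected per well, spun briefly at low speed, and 50 μL was assayed by competitive LTB₄ enzyme immunoassay. Concentration came from an LTB₄ standard curve and was normalized to cell number per well. Duplicate wells per condition, each well measured in triplicate; experiment run twice.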"}, "ARPE-19 cells [6]": {"tested_on": "ARPE-19 cells", "test": "Cell viability", "format": "cell-based, human", "in_short": "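ARPE-19 cells (passages 27–40; DMEM/F-12, 10% FBS, 37°C, 5% CO₂) were plated at 2 × 10⁴ cells/well and grown to confluence (72 h). After 8 h starvation in 0.5% serum, cells received increasing H₂O₂ plus TNF-α (10 ng/mL), with or without test peptide, for 16 h. Relative live-cell numbers came from intracellular ATP luminescence; each point is the mean of duplicate wells.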"}, "PEDF": {"tested_on": "PEDF", "conditions": "peptides from Leu159-Met325 of PEDF-R; cited from earlier work"}, "[7]": {"tested_on": "LTB4 (5-LOX activity) in ARPE-19 cells", "test": "Leukotriene B4 ELISA, ARPE-19 medium", "format": "cell-based, human"}},
  "note": "Entries after “also recorded” stand apart in the source; their conditions may differ.",
  "data": [
    {"substance": "P1: L4-derived peptide containing residues Thr^210-Leu^249 of human PEDF-R (TSIQFNLRNLYRLSKALFPPEPLVLREMCKQGYRDGLRFL; UniProt Q96AD5 210-249, looked up, fragment)", "values": [
      {"measurement": "Number of dead cells under oxidative stress", "setting": "ARPE-19 cells [1]; H2O2 (600 μM for SCR comparison), dead cell protease activity", "value": "decreased cell death of RPE cells undergoing oxidative stress; also recorded: decreased the number of dead cells under oxidative stress in a concentration-dependent fashion"},
      {"measurement": "Protection from oxidative stress-induced cell death (summary)", "setting": "ARPE-19 cells [1]; H2O2/TNF-α", "value": "protected ARPE-19 and pig primary RPE cells from oxidative stress–induced cell death in a specific and concentration-dependent fashion"},
      {"measurement": "Cell viability under oxidative stress", "setting": "primary pig RPE cells [2]; 125 μM H2O2", "value": "increased pig RPE cell viability"},
      {"measurement": "Cell numbers (viability) under oxidative stress", "setting": "primary pig RPE cells [2]; 250 μM H2O2", "value": "did not increase the cell numbers"},
      {"measurement": "Pyknotic nuclei level", "setting": "ARPE-19 cells [3]", "value": "resulted in a decrease of pyknotic nuclei level"},
      {"measurement": "Cell death under oxidative stress", "setting": "primary pig RPE cells [4]; 125 μM H2O2", "value": "decreased death at 125 μM H2O2"},
      {"measurement": "Cell death under oxidative stress", "setting": "primary pig RPE cells [4]; 250 μM H2O2", "value": "decreased cell death at 250 μM H2O2"},
      {"measurement": "Protection from oxidative stress-induced cell death (summary)", "setting": "primary pig RPE cells [4]; pig primary RPE, H2O2/TNF-α", "value": "protected ARPE-19 and pig primary RPE cells from oxidative stress–induced cell death in a specific and concentration-dependent fashion"},
      {"measurement": "Binding of 5-LOX to P1 at 250 mM NaCl", "setting": "human recombinant 5-LOX; 250 mM NaCl", "value": "completely abolished"},
      {"measurement": "Binding of 5-LOX to P1 with increasing ionic strength", "setting": "human recombinant 5-LOX; 25-250 mM NaCl", "value": "with increasing ionic strength the binding decreased"},
      {"measurement": "LTB4 level under oxidative stress", "setting": "[5]", "value": "decreased LTB4 levels in primary pig RPE cells treated at 125 μM or 250 μM H2O2/TNF-α in a concentration-dependent fashion"},
      {"measurement": "Protective effect against H2O2", "setting": "ARPE-19 cells [6]; 600 μM H2O2 plus TNF-α (10 ng/mL), preliminary, data not shown", "value": "had protective effects against 600 μM H2O2"},
      {"measurement": "Cell viability under oxidative stress", "setting": "ARPE-19 cells [6]; H2O2/TNF-α, ATP live cell biomarker, duplicate wells", "value": "promoted cell viability; also recorded: increased the ARPE-19 cell viability"},
      {"measurement": "PEDF-binding affinity", "setting": "PEDF", "value": "retain the PEDF-binding affinity of PEDF-R"},
      {"measurement": "LTB4 level under oxidative stress", "setting": "[7]; 600 μM H2O2/TNF-α, 20 nM P1", "value": "decreased LTB4 to basal levels"},
      {"measurement": "LTB4 level under oxidative stress", "setting": "[7]; 750 μM H2O2/TNF-α", "value": "only partially diminished LTB4"}
    ]}
  ]
}
